This is an account of results in ChEMBL document CHEMBL1122898, “Antiulcer agents. 1. Gastric antisecretory and cytoprotective properties of substituted imidazo[1,2-a]pyridines” (1985).

Test [1] has as its system Canis familiaris. The test is described as follows: Inhibition of histamine stimulated gastric acid secretion in adult mongrel dogs at dose 1 mg/kg given intravenously. The test is classed as functional. Particulars: Canis lupus familiaris, Stomach, route intravenous. The procedure, abridged: (§1)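 Dogs with Heidenhain pouches, 12–18 kg, fasted 18 h. Compound given iv in 3 mL or by gavage in 5 mL of 0.4% methylcellulose/saline, 1 h after infusion start. 30-min collections titrated. Summed 3-h AO against the same dog's control AO gives % inhibition. Usually one dog per compound.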

The subject of test [2] is Canis familiaris. The test is described as follows: Inhibition of histamine stimulated gastric acid secretion in adult mongrel dogs at dose 2 mg/kg given intravenously. Type of test: functional. Particulars: Canis lupus familiaris, Stomach, route intravenous. The method, boiled down:
as §1

The test system of test [3] is Canis familiaris. The test is described as follows: Inhibition of histamine stimulated gastric acid secretion in adult mongrel dogs at dose 2 mg/kg given orally. Type of test: functional. Particulars: Canis lupus familiaris, Stomach, route oral. The procedure, abridged: as §1
Test [4] relates to Canis familiaris. The test is described as follows: Inhibition of histamine stimulated gastric acid secretion in adult mongrel dogs at dose 8 mg/kg given orally. Type of test: functional. Particulars: Canis lupus familiaris, Stomach, route oral. The procedure, abridged:
as §1

For test [5], the species on record is Rattus norvegicus. The test is described as follows: Oral gastric cytoprotective activity in the rat against ethanol-induced lesions. Type of test: functional. Particulars: Stomach. The procedure, abridged: (§2)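 Rats fasted and water-deprived for 20 h. Compound given orally, 1–30 mg/kg in 0.4% methylcellulose/saline, 30 min before 1 mL absolute ethanol po. Killed 1 h after ethanol. Linear hemorrhagic lesion lengths totalled per stomach, expressed as group mean. ED50 by linear regression.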

Test [6] deals with Rattus norvegicus. The test is described as follows: Gastric antisecretory activity in the pylorus-ligated rat and the reduction in acid output was measured after 4 hr by intraperitoneal (ip) administration of 40 mg/kg dose. Type of test: functional. The procedure, abridged: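 Male Charles River CD rats, 150–200 g, fasted 24 h. Pylorus ligated under Brevital anesthesia. 40 mg/kg given ip in 2.5% Tween 80 at ligation. Stomach contents collected at 4 h and titrated with 0.1 N NaOH to pH 7.0. % inhibition from mean AO, 6 treated vs 8 control rats. Student's t test.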

For test [7], the system named is Canis familiaris. Put plainly: Inhibition of histamine stimulated gastric acid secretion in adult mongrel dogs at dose 5 mg/kg given intravenously. Type of test: functional. The conditions noted are these: Canis lupus familiaris, Stomach, route intravenous. The procedure, abridged: as §1
For test [8], the species on record is Rattus norvegicus. Put plainly: Oral gastric cytoprotective activity in the rat against ethanol-induced lesions was evaluated; NA=Inactive. The test is classed as functional, organism-based. The conditions noted are these: Stomach. The method, boiled down:
as §2

In test [9] the test system is Canis familiaris. The test is described as follows: Inhibition of histamine stimulated gastric acid secretion in adult mongrel dogs at dose 0.1 mg/kg given intravenously. The test is classed as functional. The conditions noted are these: Canis lupus familiaris, Stomach, route intravenous. The method, boiled down:
as §1

For test [10], the system named is Canis familiaris. The test is described as follows: Inhibition of histamine stimulated gastric acid secretion in mongrel dogs following 4 mg/kg p.o. administration. The test is classed as functional. Particulars: Canis lupus familiaris, Stomach, route oral. The procedure, abridged:
as §1

For test [11], the species on record is Rattus norvegicus. Put plainly: Oral gastric cytoprotective activity in the rat against ethanol-induced lesions was evaluated. Particulars: Stomach.
The subject of test [12] is Canis familiaris. Put plainly: Effective dose against histamine stimulated gastric acid secretion in adult mongrel dogs given intravenously; value ranges from 0.01-1.19. The conditions noted are these: Canis lupus familiaris, Stomach, iv. The test is classed as functional.
Test [13] relates to Canis familiaris. Put plainly: Effective dose against histamine stimulated gastric acid secretion in adult mongrel dogs given orally; value ranges from 2.1-14.0. Particulars: Canis lupus familiaris, Stomach, po. Type of test: functional.
For test [14], the system named is Canis familiaris. The test is described as follows: Inhibition of histamine stimulated gastric acid secretion in adult mongrel dogs at dose 4 mg/kg given orally. Type of test: functional. Particulars: Canis lupus familiaris, Stomach, route oral. The procedure, abridged:
as §1

Test [15] has as its system Canis familiaris. Put plainly: Effective dose against histamine stimulated gastric acid secretion in adult mongrel dogs given orally. Type of test: functional. The conditions noted are these: Canis lupus familiaris, Stomach, po.
Test [16] is filed under the species Canis familiaris. Put plainly: Relative potency was calculated; value ranges from 0.1-2.1. Type of test: functional, Canis lupus familiaris.

Calls of active or inactive are those of the source. No cut-off for these calls is given here.

The term inhibition in vivo denotes the percentage by which the read-out fell short of the control. By ED50 is commonly meant the dose that gives a 50% effect, or the effect in half of the subjects. In turn, `N#CCc1cnc2c(OCc3ccccc3)cccn12` gave an inhibition in vivo at 1 mg/kg in the test with Canis familiaris [1] of 52%. Besides, the inhibition in vivo at 2 mg/kg with Canis familiaris [2] stood at 96%; in the test with Canis familiaris [3] it was 6%. Besides, the inhibition in vivo at 8 mg/kg in the test on Canis familiaris [4] worked out at 46%. The ED50 in the test listed under Rattus norvegicus [5] was 1 mg/kg. This molecule registered an inhibition in vivo at 40 mg/kg in the test with Rattus norvegicus [6] of 99%.
In the test on Canis familiaris [7], `Cc1nc2c(OCc3ccccc3)cccn2c1C(=O)O` showed an inhibition in vivo at 5 mg/kg of 4%. Moreover, in the test listed under Rattus norvegicus [8], the ED50 result was “inactive”. Further, 40 mg/kg produced 0% inhibition in vivo in the test on Rattus norvegicus [6].
In the case of `CCc1nc2c(OCc3ccccc3)cccn2c1CC#N`, the inhibition in vivo at 0.1 mg/kg in the test with Canis familiaris [9] came to 16%. In the test with Canis familiaris [2], this molecule gave an inhibition in vivo at 2 mg/kg of 95%. This molecule also gave an inhibition in vivo at 4 mg/kg in the test on Canis familiaris [10] of 54%. The molecule also showed an inhibition in vivo at 8 mg/kg in the test with Canis familiaris [4] of 93%. Moreover, it took a dose of 4 mg/kg to reach the 50% effect level in the test listed under Rattus norvegicus [5] (ED50). The inhibition in vivo at 40 mg/kg in the test on Rattus norvegicus [6] was determined as 91%.
In the case of `[C-]#[N+]Cc1c(C)nc2c(OCc3ccccc3)cccn12`, the inhibition in vivo at 0.1 mg/kg with Canis familiaris [9] was determined as 37%. This molecule returned an inhibition in vivo at 2 mg/kg in the test on Canis familiaris [2] of 94%. Moreover, the inhibition in vivo at 4 mg/kg in the test with Canis familiaris [10] is 8%. Also, testing at 8 mg/kg with Canis familiaris [4] gave an inhibition in vivo of 94%. The molecule also gave an inhibition in vivo at 40 mg/kg with Rattus norvegicus [6] of 96%. This molecule gave an ED50 in the test listed under Rattus norvegicus [11] of 2.2 mg/kg.
Regarding `Cc1nc2c(CSc3ccccc3)cccn2c1C`, in the test with Canis familiaris [1], at 1 mg/kg the inhibition in vivo was 31%. This molecule also displayed an inhibition in vivo at 40 mg/kg in the test on Rattus norvegicus [6] of 29%. Further, the ED50 in the test filed under Rattus norvegicus [11] is 6.4 mg/kg.
Molecule `Cc1nc2c(OCc3ccccc3)cccn2c1CC#N` gave an inhibition in vivo at 0.1 mg/kg in the test on Canis familiaris [9] of 49%. The molecule further displayed an inhibition in vivo at 1 mg/kg with Canis familiaris [1] of 88%. For the same molecule, the results for the inhibition in vivo at 2 mg/kg with Canis familiaris [2] and in the test with Canis familiaris [3] were 95% and 20%, respectively. Besides, testing at 4 mg/kg in the test on Canis familiaris [10] gave an inhibition in vivo of 42%. For the same molecule, in the test on Canis familiaris [7], the inhibition in vivo at 5 mg/kg is 99%. The molecule further came in with an inhibition in vivo at 8 mg/kg in the test with Canis familiaris [4] of 77%. The values for the ED50 with Canis familiaris [12], in the test with Canis familiaris [13] and in the test filed under Rattus norvegicus [5] were 0.09 mg/kg, 4.4 mg/kg and 3 mg/kg, respectively. In the test with Rattus norvegicus [6], the inhibition in vivo at 40 mg/kg amounted to 98%.
`Cc1nc2c(OCc3ccccc3)cccn2c1CO`: the inhibition in vivo at 1 mg/kg with Canis familiaris [1] is 57%. The molecule also registered an inhibition in vivo at 2 mg/kg in the test on Canis familiaris [2] of 80%. Further, the inhibition in vivo at 4 mg/kg in the test with Canis familiaris [10] worked out at 20%. Further, at 5 mg/kg the inhibition in vivo with Canis familiaris [7] was 80%. In the test on Canis familiaris [4], this molecule had an inhibition in vivo at 8 mg/kg of 20%. Also, the 50% effect level in the test filed under Rattus norvegicus [5] (ED50) was put at a dose of 16 mg/kg. In the test on Rattus norvegicus [6], this molecule displayed an inhibition in vivo at 40 mg/kg of 99%.
The molecule `Cc1nc2c(OCc3ccccc3)cccn2c1C#N` yielded an inhibition in vivo at 5 mg/kg with Canis familiaris [7] of 4%. Also, the ED50 entry in the test filed under Rattus norvegicus [8] was “inactive”. Further, the inhibition in vivo at 40 mg/kg with Rattus norvegicus [6] came to 25%.
In turn, `Cc1nc2c(OCc3cccs3)cccn2c1CC#N` registered an inhibition in vivo at 0.1 mg/kg in the test with Canis familiaris [9] of 26%. Further, 1 mg/kg produced 90% inhibition in vivo in the test on Canis familiaris [1]. Besides, the inhibition in vivo at 5 mg/kg in the test on Canis familiaris [7] amounted to 99%. This molecule also showed an inhibition in vivo at 8 mg/kg with Canis familiaris [4] of 75%. This molecule registered an inhibition in vivo at 4 mg/kg with Canis familiaris [14] of 17%. For the same molecule, in the test filed under Rattus norvegicus [5], it took a dose of 7 mg/kg to reach the 50% effect level (ED50). Also, in the test on Rattus norvegicus [6], at 40 mg/kg the inhibition in vivo was 96%.
The molecule `Cc1nc2c(OCc3ccsc3)cccn2c1CC#N` returned an inhibition in vivo at 0.1 mg/kg with Canis familiaris [9] of 70%. This molecule also had an inhibition in vivo at 2 mg/kg in the test on Canis familiaris [3] of 40%. Also, the inhibition in vivo at 4 mg/kg in the test on Canis familiaris [10] is 77%. Besides, 5 mg/kg produced 97% inhibition in vivo in the test with Canis familiaris [7]. Besides, in the test with Canis familiaris [4], the inhibition in vivo at 8 mg/kg came to 88%. The ED50 was 2.7 mg/kg in the test on Canis familiaris [15] and 2 mg/kg in the test listed under Rattus norvegicus [5]. Further, the inhibition in vivo at 40 mg/kg in the test on Rattus norvegicus [6] was found to be 91%.
In the case of `Cc1nc2c(OCCc3ccccc3)cccn2c1CC#N`, testing at 2 mg/kg in the test with Canis familiaris [3] gave an inhibition in vivo of 0%. The molecule further came in with an inhibition in vivo at 4 mg/kg in the test on Canis familiaris [10] of 47%. In the test with Canis familiaris [7], testing at 5 mg/kg gave an inhibition in vivo of 95%. In addition, in the test with Canis familiaris [4], at 8 mg/kg the inhibition in vivo was 89%. The ED50 in the test filed under Rattus norvegicus [5] is 6 mg/kg. In the test with Rattus norvegicus [6], this molecule displayed an inhibition in vivo at 40 mg/kg of 70%.
Molecule `Cc1nc2c(CCc3ccccc3)cccn2c1CC#N` gave an inhibition in vivo at 0.1 mg/kg in the test with Canis familiaris [9] of 74%. This molecule also displayed an inhibition in vivo at 2 mg/kg with Canis familiaris [2] of 92%. Further, the inhibition in vivo at 5 mg/kg in the test with Canis familiaris [7] is 96%. This molecule yielded an inhibition in vivo at 8 mg/kg in the test with Canis familiaris [4] of 83%. Testing at 4 mg/kg in the test on Canis familiaris [14] gave an inhibition in vivo of 3%. The ED50 in the test listed under Rattus norvegicus [5] is 7 mg/kg. This molecule also returned an inhibition in vivo at 40 mg/kg in the test with Rattus norvegicus [6] of 99%.
`Cc1nc2c(NCc3ccccc3)cccn2c1CC#N` came in with an inhibition in vivo at 0.1 mg/kg in the test on Canis familiaris [9] of 85%. In the test on Canis familiaris [2], testing at 2 mg/kg gave an inhibition in vivo of 96%. Further, the inhibition in vivo at 4 mg/kg in the test on Canis familiaris [10] is 35%. The inhibition in vivo at 5 mg/kg in the test with Canis familiaris [7] was determined as 98%. In the test with Canis familiaris [4], this molecule returned an inhibition in vivo at 8 mg/kg of 75%. In the test listed under Canis familiaris [16], the Relative potency is reported as 1.5. In addition, the ED50 in the test on Canis familiaris [13] was 6.7 mg/kg; in the test filed under Rattus norvegicus [5] it was 2 mg/kg. The molecule further returned an inhibition in vivo at 40 mg/kg with Rattus norvegicus [6] of 98%.
Regarding `Cc1nc2c(OCc3ccc(Cl)cc3)cccn2c1CC#N`, the inhibition in vivo at 0.1 mg/kg in the test on Canis familiaris [9] came out at 29%. Further, the inhibition in vivo at 2 mg/kg in the test with Canis familiaris [2] worked out at 58%; in the test with Canis familiaris [3], 30%. In the test with Canis familiaris [10], 4 mg/kg produced 56% inhibition in vivo. For the same molecule, in the test with Canis familiaris [7], 5 mg/kg produced 95% inhibition in vivo. The molecule further gave an inhibition in vivo at 8 mg/kg with Canis familiaris [4] of 70%. For the same molecule, in the test filed under Rattus norvegicus [5], it took a dose of 6.6 mg/kg to reach the 50% effect level (ED50). Further, the inhibition in vivo at 40 mg/kg with Rattus norvegicus [6] worked out at 90%.
